Laboratory results: PMC10455042 (Biochemical engineering journal, 2023)
Where a SMILES comes first, the peptide text is derived from it. [ ]: non-standard residue; d: D form.

Assays:
N2a cells = experiment: alamarBlue cell viability assay; assay type: cell-based; conditions: 24 h
Procedure, shortened: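 N2a cells in MEM with 10% cosmic calf serum, plated at 1×10^4 cells/well two days before the assay, then PBS-washed. Exposed to increasing peptide concentrations (up to 200 µM) for 24 h at 37 °C, ECB-washed, then given alamarBlue in serum-free medium for 4 h at 37 °C. Fluorescence read at ex 532/[…], normalised to no-peptide control (F/C), triplicate average.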

[1] = flow cytometry; cited from earlier work
[2] = Peptide degradation assay in N2a lysates; assay type: in vitro ADME; conditions: 2 mg/mL N2a lysates, 37°C; HPLC, intact peptide
Tau = experiment: Western blotting analysis of Tau levels in N2a cells treated with PROTACs; assay type: cell-based; conditions: N2a cells pre-treated with 10 μM PYR-41 for one hour, then co-incubated with 200 μM peptide for 12 h; western blot
[3] = RWRWR peptide alone; cited from earlier work

Molecule | Effect on cell viability (N2a cells) | Uptake (previously published) [1] | Resistance to degradation in N2a lysates [2] | Decrease in Tau signal on co-incubation with E1 inhibitor PYR-41 (Tau) | Peptide remaining after 2 hours (previously reported) [3]
CC[C@H](C)[C@H](NC(=O)[C@H](Cc1ccc(O)cc1)NC(=O)[C@@H]1CCCN1C(=O)[C@H](C)NC(=O)[C@H](CC(C)C)NC(=O)[C@H](C)NC(=O)[C@H](CO)NC(=O)CNC(=O)[C@H](CO)NC(=O)CNC(=O)CNC(=O)[C@H](CCC(N)=O)NC(=O)[C@H](CCC(=O)O)NC(=O)[C@H](CC(=O)O)NC(=O)[C@H](C)NC(=O)[C@@H](NC(=O)[C@H](C)NC(=O)[C@H](CC(=O)O)NC(=O)[C@H](CCC(N)=O)NC(=O)[C@H](Cc1ccc(O)cc1)NC(=O)[C@H](CCC(N)=O)NC(=O)[C@H](CCC(N)=O)NC(=O)[C@H](Cc1ccc(O)cc1)NC(C)=O)[C@@H](C)O)C(=O)N1CCC[C@H]1C(=O)N[C@H](CCCNC(=N)N)C(=O)N[C@H](CCCNC(=N)N)C(=O)N[C@H](CCCNC(=N)N)C(=O)N[C@H](CCCNC(=N)N)C(=O)N[C@H](CCCNC(=N)N)C(=O)N[C@H](CCCNC(=N)N)C(=O)N[C@H](CCCNC(=N)N)C(=O)N[C@H](CCCNC(=N)N)C(N)=O [Peptide 1] (Ac-YQQYQDATADEQGGSGSALAPYIP[dR][dR][dR][dR][dR][dR][dR][dR]-NH2) | minimal effects on cell viability | time-dependent uptake |  |  | 
CC[C@H](C)[C@H](NC(=O)[C@H](Cc1c[nH]c2ccccc12)NC(=O)[C@H](CCCNC(=N)N)NC(=O)CNC(=O)[C@H]1CCCN1C(=O)[C@@H](NC(=O)[C@H](CCCNC(=N)N)NC(=O)[C@@H](NC(=O)[C@H](Cc1c[nH]c2ccccc12)NC(=O)[C@H](CCCNC(=N)N)NC(C)=O)C(C)C)C(C)C)C(=O)N[C@@H](CCCNC(=N)N)C(=O)N[C@@H](CCC(N)=O)C(=O)N[C@@H](Cc1ccc(O)cc1)C(=O)N[C@@H](CCC(N)=O)C(=O)N[C@@H](CCC(N)=O)C(=O)N[C@@H](Cc1ccc(O)cc1)C(=O)N[C@@H](CCC(N)=O)C(=O)N[C@@H](CC(=O)O)C(=O)N[C@@H](C)C(=O)N[C@H](C(=O)N[C@@H](C)C(=O)N[C@@H](CC(=O)O)C(=O)N[C@@H](CCC(=O)O)C(=O)N[C@@H](CCC(N)=O)C(=O)NCC(N)=O)[C@@H](C)O [Peptide 2] (Ac-RWVRV[dP]GRWIRQYQQYQDATADEQG-NH2) | minimal effects on cell viability |  | more resistant to degradation than its unstructured counterpart Peptide 1 | decrease is negated | 
RWVRWpGRWIRQ [RWRWR] |  |  |  |  | approximately 80%
